What all share (format): organism-based
Common to all, as to conditions: in vivo, icv_or_intrathecal

Series [1] can be described thus: Toxicity in ddY mouse assessed as death time at 4.4 nmol dosed via intracerebroventricular injection. The method in brief:
(§1)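 Male ddY mice (11−13 g, 3 weeks old), three per compound. Doses, quantified by LC-MS against a weighed standard, were given in 10 μL water, injected slowly over 5 s into the ventricle: 2 mm lateral to the skull midline, 3 mm rostral to the anterior ear-base line, 3 mm deep. Water served as vehicle control. Death time and behavioural symptoms were recorded.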

The nature of series [2]: Toxicity in ddY mouse assessed as induction of adverse symptoms at 4.4 nmol dosed via intracerebroventricular injection. The method in brief: as §1
The nature of series [3]: Toxicity in ddY mouse assessed as death time at 2.2 nmol dosed via intracerebroventricular injection. The method in brief: as §1
The nature of series [4]: Toxicity in ddY mouse assessed as induction of scratching at 2.2 nmol dosed via intracerebroventricular injection. The method in brief: as §1
The nature of series [5]: Toxicity in ddY mouse assessed as induction of spasms at 2.2 nmol dosed via intracerebroventricular injection. The method in brief:
as §1

The nature of series [6]: Toxicity in ddY mouse assessed as induction of sudden jumping at 2.2 nmol dosed via intracerebroventricular injection. The method in brief:
as §1

Series [7] can be described thus: Toxicity in ddY mouse assessed as death time at 1.1 nmol dosed via intracerebroventricular injection. The method in brief: as §1
Series [8] can be described thus: Toxicity in ddY mouse assessed as induction of scratching at 1.1 nmol dosed via intracerebroventricular injection. The method in brief: as §1
Series [9] can be described thus: Toxicity in ddY mouse assessed as induction of spasms at 1.1 nmol dosed via intracerebroventricular injection. The method in brief:
as §1

Series [10] is described as follows: Toxicity in ddY mouse assessed as induction of sudden jumping at 1.1 nmol dosed via intracerebroventricular injection. The method in brief: as §1
Series [11] is described as follows: Toxicity in ddY mouse assessed as induction of adverse symptoms at 2.2 nmol dosed via intracerebroventricular injection. The method in brief:
as §1

This note sets out measurements from ChEMBL document CHEMBL4392869, “Possible Biosynthetic Products and Metabolites of Kainic Acid from the Red Alga Digenea simplex and Their Biological Activity” (J Nat Prod, 2019).

Take `CC(C)=CCN[C@@H](CCC(=O)O)C(=O)O`: the Activity result in [1] and in [2] was “Non-Toxic” throughout.

For the molecule `C=C(C)[C@@]1(O)CN[C@H](C(=O)O)[C@H]1CC(=O)O`, the Activity result is “Non-Toxic” in series [3], “Toxic” in series [4], “Toxic” in [5] and “Toxic” in series [6].

On to `CC(C)=CCN[C@H](C(=O)O)[C@H](O)CC(=O)O` (relative stereo), for which the Activity result in series [1] and in [2] was “Non-Toxic” throughout.

In the case of `C=C(C)[C@H]1CN[C@H](C(=O)O)[C@H]1CC(=O)O` [KAINIC ACID], in [7], the Time fell in the range of 15 to 30 min. Also, the Activity entry in [8], in [9] and in series [10] was “Toxic” throughout.

Regarding `C=C(C)[C@]1(O)CN[C@H](C(=O)O)[C@H]1CC(=O)O`, the Activity result in [3] and in [11] was “Non-Toxic” in each case.
